Experimental data as given in ChEMBL document CHEMBL4138046, “Multivalent ligands for the serotonin 5-HT4 receptor” (Medchemcomm, 2017).
Calls of active or inactive are those of the source. No cut-off for these calls is given here.

Assays:
[1] = target: 5-hydroxytryptamine receptor 4 (Homo sapiens) (UniProt Q13639); test: Agonist activity at human 5-HT4R expressed in GloSensor-22F6 expressing 2B2 cells co-expressing Galpha-s assessed as increase in cAMP accumulation up to 60 mins by luminometry relative to control 5-HT; assay type: functional, cell-based
Chain of 5-hydroxytryptamine receptor 4 (Homo sapiens) (Q13639 whole entry, the tested form may be a part): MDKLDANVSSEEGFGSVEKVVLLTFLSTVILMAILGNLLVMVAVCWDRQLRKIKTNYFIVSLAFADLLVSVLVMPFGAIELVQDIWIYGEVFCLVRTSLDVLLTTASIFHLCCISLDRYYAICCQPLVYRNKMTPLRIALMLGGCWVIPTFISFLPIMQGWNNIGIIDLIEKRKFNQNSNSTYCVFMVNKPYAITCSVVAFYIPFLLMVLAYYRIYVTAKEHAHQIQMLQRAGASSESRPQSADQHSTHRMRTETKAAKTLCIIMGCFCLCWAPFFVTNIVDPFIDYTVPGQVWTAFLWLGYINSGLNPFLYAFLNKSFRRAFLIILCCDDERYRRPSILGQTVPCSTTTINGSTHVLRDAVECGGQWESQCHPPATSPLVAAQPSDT
Outline: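 Cells carrying a cAMP luminescence biosensor were additionally transduced with Gαs and human 5-HT4R, then seeded at 25 x 10³ cells/well 24 h ahead. Ligands (up to 10 µM) were added with 1 mM final IBMX.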

[2] = target: 5-hydroxytryptamine receptor 4 (Homo sapiens) (UniProt Q13639); test: Partial agonist activity at Rluc-tagged human 5-HT4 receptor expressed in human SH-5YSY cells co-expressing RGFP-fused to Gbeta1 assessed as inhibition of serotonin-induced coupling by BRET assay; assay type: functional, cell-based
[3] = target: 5-hydroxytryptamine receptor 4 (Cavia porcellus, UniProt O70528); test: Displacement of [3H]GR113808 from serotonin 5-HT4 receptor in Dunkin-Hartley guinea pigs striatal nuclei membranes incubated for 30 mins by liquid scintillation counting
Chain of 5-hydroxytryptamine receptor 4 (O70528 whole entry): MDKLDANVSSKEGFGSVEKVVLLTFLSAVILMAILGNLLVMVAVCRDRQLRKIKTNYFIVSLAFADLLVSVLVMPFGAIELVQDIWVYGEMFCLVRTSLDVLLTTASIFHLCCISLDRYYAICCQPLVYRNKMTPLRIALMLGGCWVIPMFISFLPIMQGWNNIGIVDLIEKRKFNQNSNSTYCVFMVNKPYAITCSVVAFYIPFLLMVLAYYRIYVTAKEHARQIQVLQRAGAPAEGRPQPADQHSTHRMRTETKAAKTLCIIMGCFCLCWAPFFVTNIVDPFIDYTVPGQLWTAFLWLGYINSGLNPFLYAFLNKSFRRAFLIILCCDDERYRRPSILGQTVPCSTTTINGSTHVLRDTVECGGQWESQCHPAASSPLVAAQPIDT

SMILES	Ratio [1]	Activity [2]	Ki [3]
COc1cc(N)c(Cl)cc1C(=O)OCCCN1CCCCC1	0.09	Active	
COc1cc(N)c(Cl)cc1C(=O)OCCN1CCC(NC(=O)NCCOCCOCCNC(=O)NC2CCN(CCOC(=O)c3cc(Cl)c(N)cc3OC)CC2)CC1	0.28	Active	4 nM
COc1cc(N)c(Cl)cc1C(=O)OCCN1CCC(NC(=O)NCCOCCOCCOCCOCCOCCOCCOCCOCCn2cc(CNC(=O)NCCCN(C)CCCNC(=O)NCc3cn(CCOCCOCCOCCOCCOCCOCCOCCOCCNC(=O)NC4CCN(CCOC(=O)c5cc(Cl)c(N)cc5OC)CC4)nn3)nn2)CC1	0.16	Active	9 nM
COc1cc(N)c(Cl)cc1C(=O)OCCN1CCC(NC(=O)NCCOCCOCCOCCOCCOCCOCCOCCOCCn2cc(CNC(=O)NCCCN(CCCCN(CCCNC(=O)NCc3cn(CCOCCOCCOCCOCCOCCOCCOCCOCCNC(=O)NC4CCN(CCOC(=O)c5cc(Cl)c(N)cc5OC)CC4)nn3)CCCNC(=O)NCc3cn(CCOCCOCCOCCOCCOCCOCCOCCOCCNC(=O)NC4CCN(CCOC(=O)c5cc(Cl)c(N)cc5OC)CC4)nn3)CCCNC(=O)NCc3cn(CCOCCOCCOCCOCCOCCOCCOCCOCCNC(=O)NC4CCN(CCOC(=O)c5cc(Cl)c(N)cc5OC)CC4)nn3)nn2)CC1	0.14	Active	4.5 nM
COc1cc(N)c(Cl)cc1C(=O)OCCN1CCC(NC(=O)NCCOCCOCCNC(=O)NCC(=O)OCc2ccccc2)CC1	0.15	Active	4 nM
COc1cc(N)c(Cl)cc1C(=O)OCCN1CCC(NC(=O)NCCOCCOCCOCCOCCOCCOCCOCCOCCN=[N+]=[N-])CC1	0.18	Active	121 nM
COc1cc(N)c(Cl)cc1C(=O)N[C@H]1CCN(CCCOc2ccc(F)cc2)C[C@H]1OC		Active	

Now from value to compound:

Ratio [1]	Activity [2]	Ki [3]	SMILES
0.24	Active	13 nM	CCCCNC(=O)NC1CCN(CCOC(=O)c2cc(Cl)c(N)cc2OC)CC1
	Active		COc1cc(N)c(Cl)cc1C(=O)OCCN1CCCCC1
0.21	Active	30 nM	COc1cc(N)c(Cl)cc1C(=O)OCCN1CCC(NC(=O)OC(C)(C)C)CC1
0.21	Active	61 nM	COc1cc(N)c(Cl)cc1C(=O)OCCN1CCC(NC(=O)NCCOCCOCCNC(=O)NCC(=O)O)CC1
